Results from ChEMBL document CHEMBL4513216, “Probing the Open Global Health Chemical Diversity Library for Multistage-Active Starting Points for Next-Generation Antimalarials” (ACS Infect Dis, 2020).

Experiment: Toxicity liver stage against HepG2, at 10uM
Assay type: cell-based
Parameters: test concentration 10 uM, cell line HepG2-A16-CD81EGFP
Conditions: human, HepG2-A16-CD81EGFP cells; read-out: INHIBITION
Method in brief: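 Uninfected HepG2-A16-CD81EGFP cells, 3 × 10^3 per well, 1536-well, plated on prespotted compound at 10 μM final, parasite-free screening media added to match infected plates; puromycin 10 μM positive, DMSO 0.5% negative; run in parallel with 48 h PbLuc assay at 37 °C, 5% CO2; viability by CellTiter-Glo luminescence, normalized to controls.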

Structure (SMILES) | cytotoxicity at 10 µM
CCOc1ccc(NCC(=O)NCC(=O)N2CCCC2)c(C(F)(F)F)c1 | -12.8%
O=C(O)c1cn(CC2CCCN(c3ccc4ccccc4n3)C2)nn1 (centres undefined) | -7.14%
Cc1ncc(CN(C)CC2CCCN2c2cccnn2)s1 (centres undefined) | 4.19%
COc1ccc(Br)c(C(=O)NCC2CCN(S(=O)(=O)C3CC3)CC2)c1 | -24.3%
COc1ccccc1C1(C(=O)N2CCN(CC(C)O)CC2)CC1 (centres undefined) | -3.51%
Cc1nnc(NCC(c2cccs2)N2CCCC2)c(C#N)c1C (centres undefined) | -4.94%
Cc1nc(-c2noc3ccc(C(=O)NCCN(C)C)cc23)co1 | 2.25%
Cc1n[nH]c(C)c1S(=O)(=O)N1CCC(Oc2ccccc2F)CC1 | 1.22%
CC(C)CN1CCN(C(=O)NCc2cccnc2-n2cccn2)CC1 | 7.29%
COc1ccc(C2CCCN2C(=O)c2cc(C(C)C)on2)cc1 (centres undefined) | 0.462%
Cc1cnc(N2CCC3(CCN(CC4CC4)C3=O)CC2)nc1 | 6.17%
Cc1cnccc1CN(C)C(=O)c1ccc(Cn2cnnn2)cc1 | 8.15%
CCc1nc(CNC(=O)c2ccc(C(C)N3CCCCC3)o2)cc(=O)[nH]1 (centres undefined) | -13.6%
COCCN(C)C(=O)Nc1ccc(C(=O)NCCC(=O)OC)cc1 | 7.2%
CC(=O)N1C[C@H](NS(=O)(=O)N2CCOCC2)[C@@H](c2ccc(C)o2)C1 | -1.43%
CCCN1CCC(N2CCN(c3cccc(C)n3)CC2)CC1 | -10.8%
COc1cc2c(cc1CN1C[C@@H](CN3CCOCC3)[C@@H](CO)C1)CCC2 | -2.37%
Cn1c(CS(=O)(=O)c2ccc(Cl)cc2)cc(=O)n(C)c1=O | 7.5%
COc1cccc(COCC(=O)N2CCCC(c3ccn[nH]3)C2)c1 (centres undefined) | -20.9%
CN(C)C(=O)Cc1ccccc1NCc1cccc(F)c1F | 9.03%
COCC1(CNC(=O)[C@@]23CNC[C@@H]2CN(C2CCCC2)C3)CC1 | -11.9%
CC(C)OC(=O)CNC(=O)Nc1ccc(-c2nc(C(C)C)no2)cc1 | -5.81%

Structure (SMILES) | cytotoxicity at 10 µM
CC(=O)N1CCC(N2CCOC[C@H]2c2nc(-c3cccnc3)c[nH]2)CC1 | 1.35%
Cc1ccccc1Oc1ncccc1CNS(C)(=O)=O | -22.1%
COc1ccc(C)cc1S(=O)(=O)NCC(c1cccn1C)N(C)C (centres undefined) | -11.9%
c1cnc(N2CCN(Cc3nnnn3C3CC3)CC2)nc1 | 9.29%
O=C(CSc1ccc(Br)cc1)NS(=O)(=O)c1ccc2c(c1)OCCO2 | -5.51%
CC(C)c1n[nH]c(C2CN(C(=O)c3cc4c(s3)CCC4)CCO2)n1 (centres undefined) | -11%
CCCn1nc2c(cc1=O)CN(c1ncnc3sccc13)CC2 | 49.4%
Cc1ncnc(NC(CC(C)(C)C)c2cccnc2)c1C (centres undefined) | 1.65%
CC(=O)N1CCN(c2cc(N(C)C)cnn2)CC1 | 1.37%
CC(C)N(CCS(C)(=O)=O)Cc1csc(Cc2ccc(Cl)cc2)n1 | -40.6%
CCCN(C(=O)c1cc2c([nH]c1=O)CCCC2=O)C1CCCCC1 | -0.708%
N#Cc1cccc(OCCN2CCCC(c3noc(C4CC4)n3)C2)c1 (centres undefined) | -0.276%
O=C(c1cocn1)N1CCC2(CC1)COC(COCc1ccccn1)C2 (centres undefined) | -116%
O=C(NCCc1nnc2n1CCCCC2)N1CCC2(CCOC2)C1 (centres undefined) | 4.18%
O=c1n(CCn2cccc2)nc(C2CCNCC2)n1Cc1ccccc1 | -2.06%
Cc1ccc(S(=O)(=O)NCCNC(=O)c2cncnc2C)cc1 | -1.51%
CN(C)CCN1CCCC12CCN(C(=O)c1cccnc1)CC2 | 4.68%
CCc1[nH]c2c(CNc3nc(C)cc(NC)n3)cc(C)cc2c1C | -22.4%
O=C(c1ccc(Cn2cc(Br)cn2)cc1)N1CCOCC1 | -13.6%
Cc1ccc(-c2cc(C(=O)NCCC3=CCCCC3)[nH]n2)o1 | -55.1%
COC(=O)c1cccc(C(=O)N2CCN(c3cc(C)ccc3C)CC2)n1 | 7.8%
CC(C)c1noc(CCC(=O)NC(C)c2ccccn2)n1 (centres undefined) | -5.86%

Structure (SMILES) | cytotoxicity at 10 µM
CCN(CC)CCn1cc(NC(=O)CNc2ccccc2OC)cn1 | 6.19%
Cc1cccc(NC(=O)C2CCCN2C(=O)c2ccco2)c1C (centres undefined) | -2.59%
COC(=O)N1CCCC(C(=O)N(C)C)C1 (centres undefined) | -5.87%
O=C(NCC(O)c1ccoc1)Nc1c(F)cccc1F (centres undefined) | -5.86%
Cc1cc(NC(=O)CCc2ccsc2)n(C)n1 | 17.8%
Cc1ccc(N2CC[C@@]3(O)CCN(S(C)(=O)=O)C[C@H]3C2)nn1 | 7.99%
Cc1noc(C)c1C(=O)N1C[C@@H]2CCCO[C@@H]2[C@H](N(C)C)C1 | 9.85%
Cc1cc(C)c(C(=O)N(CCO)Cc2ccccc2F)c(=O)[nH]1 | -0.626%
O=C([C@@H]1CCCN1c1nccc(Nc2ccccc2)n1)N1CCCCC1 | 0.325%
COCc1cc(NCc2cccnc2Oc2ccc(C)nc2)ncn1 | 8.12%
O=C1CN(c2cc(-c3ccccc3F)nc3ccnn23)CCCN1 | 2.77%
Cn1c(N)c2c(=O)n(C)c(-c3ccc(Cl)cc3)cc2c(C#N)c1=O | -8.91%
Cc1ncc(CNC(=O)N(CCCO)C2CCc3ccccc32)s1 (centres undefined) | -12.9%
NC(=O)NC(CC(=O)NCCc1ccc(F)cc1)c1ccccc1 (centres undefined) | -2.39%
O=C(c1ccco1)N1CC[C@@H]2O[C@H](COCC3CCOCC3)CC[C@@H]21 | 6.8%
CN(C)Cc1cc(C2CCN(C(=O)C3CC34CCC4)CC2)nn1C (centres undefined) | -15%
CC(C)Cc1cc(C(=O)NCCN2CCCS2(=O)=O)[nH]n1 | -7.39%
c1ccc(Cn2cc3c(n2)C(CNCC2CCOCC2)OCC3)nc1 (centres undefined) | -149%
O=C(c1cc(-n2cccn2)ccn1)N1CCOc2ccncc21 | 10.6%
Cc1nc(C)c(C(=O)N2CCCc3c(F)ccc(F)c32)o1 | 7.19%
COc1ccc(CN2CCN(S(=O)(=O)c3cc(C(=O)O)cs3)CC2)cc1 | 2.03%
Cc1cnc(N2CC[C@H]3[C@@H]2CCC(=O)N3c2cccnc2)nc1 | -0.298%

Structure (SMILES) | cytotoxicity at 10 µM
CCc1nnc2n1CCN(Cc1ccc3c(c1)OCCO3)C2 | -6.61%
CCOc1ccc(-n2ccc3nc(N4CCCC4)ncc3c2=O)cc1 | -1.19%
O=C(c1coc(CN2CCN(c3ccccc3F)CC2)n1)N1CCCC1 | 19.2%
CCOc1ccc(S(=O)(=O)N(CCOC)Cc2ccncc2)cc1F | 52.2%
O=C(c1ccncc1F)N1CCc2ncnc(-c3ccncc3)c2CC1 | 2.75%
NC(=O)C1(c2cnccn2)CCCN1Cc1ccncc1 (centres undefined) | -0.446%
CN(Cc1ccco1)Cc1cncc2c1CCN(S(C)(=O)=O)C2 | 2.11%
CO[C@H]1CCN(C2CCC2)[C@@H]2CN(Cc3ccncc3)C[C@H]12 | 8.13%
CCN(CC)S(=O)(=O)N1C[C@@H](c2ccccc2)[C@H]2[C@H]1CCCCCN2C | -10.4%
Cc1cc(C)nc(N2CCC(c3cc(CCO)[nH]n3)C2)n1 (centres undefined) | 4.15%
O=C(C1=CCCC1)N1C[C@@H]2COC[C@]2(COCC2CC2)C1 | -96.2%
CN1CCN(C(=O)C2(NC(N)=O)CCCCC2)Cc2ccccc21 | -6.32%
CCN(CC)C(=O)c1cc(Br)cc(S(=O)(=O)N2CCOCC2)c1F | -2.43%
COc1ccc(C)cc1CN(Cc1nc(C)c(C)o1)C1CCN(C)C1 (centres undefined) | -3.41%
O=C(C1CC(c2cccc(F)c2)=NO1)N1CCc2ccccc21 (centres undefined) | 2.46%
Cn1cc(CN2CCCN(C(=O)c3cc[nH]n3)CC2)cn1 | -8.72%
CCc1nccn1-c1cncc(C2CCCN2Cc2ccccc2)n1 (centres undefined) | -1.17%
Cc1cc(NC(=O)N2CCN(c3cccs3)CC2)ccc1C(N)=O | -7.79%
O=S(=O)(C1CC1)N1CCC2(CCCN(c3ncccn3)C2)C1 (centres undefined) | -4.02%
CCNC(=O)CN1CCC(OCC2CCCO2)CC1 (centres undefined) | -3.78%
COc1ccc2c(c1)CCCN(C(C)C(=O)N1CCCC1)C2 (centres undefined) | 10.9%
CSCc1cccc(S(=O)(=O)N2CCCC2)c1 | 8.49%

Structure (SMILES) | cytotoxicity at 10 µM
Cc1c(C(=O)NCCC(=O)N2CCCC2)cccc1-c1ccccn1 | 1.39%
O=C(CN1C(=O)c2ccccc2C1=O)N1CCOC2(CCOCC2)C1 | -5.15%
Cc1cccc(N2CC3(CCN(c4nncs4)C3)CC2=O)c1 (centres undefined) | 0.179%
CCc1nc(C2CCCN(C(=O)c3cccnc3O)C2)no1 (centres undefined) | -3.54%
Cc1ccc2c(n1)N(Cc1cccnc1)CCN(C1CCOCC1)C2 | -71.6%
NC(=O)c1cccc(CCNC(=O)N2Cc3ccccc3C2)c1 | -9.86%
CC(C)NC(=O)Nc1ccc(CNCc2ccc(OC(F)F)cc2)cc1 | -3.95%
CCS(=O)(=O)CCNC(=O)C1(c2cccc(Cl)c2)CC1 | -4%
CSCCc1c(-c2ccccc2)ncn1CCNc1cccnc1 | 5.29%
O=C(NCc1ccccc1F)NCC(O)c1cccc(F)c1 (centres undefined) | -2.95%
CN1CC(=O)N(c2ccccc2)CC12CCN(Cc1cccnc1)C2 (centres undefined) | -2.09%
CN(C)C(=O)CN1CCC2(CC1)CN(S(C)(=O)=O)Cc1ccccc1O2 | 0.56%
Cc1nn(C)c(N(C)C)c1CNCc1nnc2n1CCCCC2 | -5.68%
CC(C)COc1cncc(N2CCCC(CC(N)=O)C2)n1 (centres undefined) | -1.67%
COc1ccccc1OCCNCc1c(C)nn(C)c1N(C)C | -2.9%
COCCN1C[C@@H]2CC[C@H]1CN(C(=O)CCc1c(C)nn(C)c1C)C2 | -8.6%
Cc1ccccc1NC(=O)NCCn1nc(C(F)(F)F)n(C)c1=O | -1.68%
CC(C)n1cnnc1CN(C)C(=O)C1CCCN(C2CCN(C)CC2)C1 (centres undefined) | -1.26%
CCCS(=O)(=O)N1CC[C@@H]2[C@@H]1CC(=O)N2Cc1csc(C)n1 | -134%
CNC(=O)c1ccc(C(=O)N2CCCC2c2cnn(C)c2)cn1 (centres undefined) | -6.41%
Cc1cc(CN2C[C@H]3CCC[C@@]3(COCC3CCOCC3)C2)no1 | 0.073%
